Tests used:
Type in all cases: functional
Rattus norvegicus [1] = assay: Anticonvulsant activity against maximal electroshock-induced seizures in rats after intraperitoneal administration.; settings: ip
Summary of the method: (§1)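 Male Sprague-Dawley rats were protected against maximal electroshock-induced seizures. The ED50 is the dose that protects 50% of animals from the hind-limb extensor component, calculated by the method of Miller. For ED50s given with standard error, at least 12 animals per dose level and four doses per compound were used. Otherwise, three doses with six animals per point were used.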

Rattus norvegicus [2] = assay: Anticonvulsant activity against maximal electroshock-induced seizures in rats after ip administration at 25 mg/kg (compared to standard); settings: route intraperitoneal
Rattus norvegicus [3] = assay: Anticonvulsant activity against maximal electroshock-induced seizures in rats after oral administration; summary of the method: as §1

SMILES	ED50 (Rattus norvegicus [1]) [mg/kg]	inhibition in vivo at 25 mg/kg (Rattus norvegicus [2]) [%]	ED50 (Rattus norvegicus [3]) [mg/kg]
Fc1ccccc1Cn1cnc2c(N3CCC3)ncnc21	> 50	–	–
CNc1ncnc2c1ncn2Cc1cccc(F)c1	7	–	–
CNc1ncnc2c1ncn2Cc1ccc([N+](=O)[O-])cc1	–	0	–
CNc1ncnc2c1ncn2Cc1ccccc1Cl	6.2	–	12.5
CNc1ncnc2c1ncn2Cc1ccccc1C(F)(F)F	20	–	–
Fc1ccccc1Cn1cnc2c(NC3CCC3)ncnc21	33	–	–
CNc1ncnc2c1ncn2Cc1c(F)cccc1F	–	–	2.7
CNc1ncnc2c1ncn2Cc1ccccc1C	10	–	25
CNc1ncnc2c1ncn2Cc1cccc(O)c1	–	0	–
CC(C)(C)Nc1ncnc2c1ncn2Cc1ccccc1F	> 50	–	–
Fc1ccccc1Cn1cnc2c(N3CCCC3)ncnc21	12.5	–	35
CNc1ncnc2c1ncn2Cc1cccc(OCc2ccccc2)c1	–	17	–
Nc1ncnc2c1ncn2Cc1ccccc1F	4.5	–	12
CNc1ncnc2c1ncn2Cc1c(F)cccc1Cl	12.5	–	–
CN(C)c1ncnc2c1ncn2Cc1c(F)cccc1Cl	5	–	10
CNc1ncnc2c1ncn2Cc1ccc(F)cc1F	20	–	–
CNc1ncnc2c1ncn2Cc1cccc(F)c1F	18	–	> 50
CN(C=O)c1ncnc2c1ncn2Cc1ccccc1F	11	–	25
CNc1ncnc2c1ncn2Cc1ccccc1	5	–	12
CNc1ncnc2c1ncn2Cc1ccc(F)cc1	–	33	–
CN(C)c1ncnc2c1ncn2Cc1ccccc1	6	–	12
O=C1NC(=O)C(c2ccccc2)(c2ccccc2)N1 [PHENYTOIN]	9.6	–	–
CNc1ncnc2c1ncn2Cc1ccc(N)cc1	25	–	–
